Measurements taken from ChEMBL document CHEMBL1121580, “Comparison of biological effects of N-alkylated congeners of beta-phenethylamine derived from 2-aminotetralin, 2-aminoindan, and 6-aminobenzocycloheptene” (1980).
The source made the active and inactive calls. No cut-off for these calls is given here.

Legend:
Canis familiaris [1] = species: Canis familiaris; assay: Evaluated for inhibition of pressor response during carotid occlusion in dog.; format: functional; conditions: Canis lupus familiaris
Summary of the method: (§1)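 Dogs (8–15 kg) under thiopental sodium 15 mg/kg iv, then barbital sodium 200 mg/kg. Pressor response to bilateral carotid occlusion was monitored at least 1 h per dose. Doses changed by 0.48 log interval once responses returned to control. At least five dogs per compound; value is the calculated amount giving 50% inhibition of the pressor response.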

Mus musculus [2] = species: Mus musculus; assay: Evaluated for analgesic activity and increase in reaction time in mouse by hotplate assay; format: functional; set-up: unit not given beside the values
Summary of the method: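 Male Swiss-Webster mice (20–30 g) got 10 mg/kg ip 10 min before a single exposure to a 55 ± 0.5 °C hot plate. End point was jumping or paw licking. Ten mice per drug, plus 10 saline controls each test day; also run after naloxone 5 mg/kg ip pretreatment. Mean latency (s) ± SEM; grouped Student's t test vs control.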

Felis catus = species: Felis catus; assay: Evaluated for inhibition of pressor response during central sciatic nerve stimulation in cat; format: functional
Summary of the method: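 In cats under pentobarbital sodium 30 mg/kg intrathoracic, left femoral arterial pressure was recorded. The central stump of the sectioned right sciatic nerve was stimulated at 4 Hz, 5 ms, supramaximal voltage for 30 s (pressor 30–60 mmHg). Compounds were given iv, followed 1 h, doses stepped by 0.48 log unit; at least six cats. Value is the calculated amount giving 50% pressor inhibition.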

Rattus norvegicus [3] = species: Rattus norvegicus; assay: Evaluated for induce circling behavior in the rat expressed as rotational behavior (turns/h); format: functional
Summary of the method: (§2)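 Used male Sprague-Dawley rats (200–300 g) with unilateral substantia nigra 6-hydroxydopamine lesions. A single 10 mg/kg sc dose was given to four rats at the start of a 1-h automatic recording. Turns/h were recorded with direction (ipsilateral or contralateral); a mean above 100 counted as substantial circling.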

Mus musculus [4] = species: Mus musculus; assay: (§3) Evaluated for drug-induced inhibition of exploratory activity in mouse; format: functional; set-up: concentration or dose not given beside the values
Summary of the method: (§4)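 Male Swiss-Webster mice (20–30 g) were acclimated for several days and tested in groups of three in an activity meter. Dosing was 10 mg/kg ip immediately before cage entry; controls got water on each test day. Counts from the 18 min starting at 6 min were summed as % reduction vs control. Three groups per compound; one-way ANOVA, Scheffé.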

Mus musculus [5] = species: Mus musculus; assay: as §3; format: functional; summary of the method: as §4
Canis familiaris [6] = species: Canis familiaris; assay: Evaluated for inhibition of pressor response during carotid occlusion in dog; format: functional; conditions: Canis lupus familiaris; summary of the method: as §1
Rattus norvegicus [7] = species: Rattus norvegicus; assay: Evaluated for induce circling behavior in the rat expressed as rotational behavior (turns/h); IA = inactive; format: functional, organism-based; summary of the method: as §2
Canis familiaris [8] = species: Canis familiaris; assay: Evaluated for inhibition of pressor response during carotid occlusion in dog at 0.5; IA = inactive; format: functional, organism-based; conditions: Canis lupus familiaris
Canis familiaris [9] = species: Canis familiaris; assay: Evaluated for inhibition of pressor response during carotid occlusion in dog; IA = inactive; format: functional, organism-based; conditions: Canis lupus familiaris; summary of the method: as §1
Canis familiaris [10] = assay: Evaluated for inhibition of pressor response during carotid occlusion in dog at 0.5 mg/kg; IA = inactive; format: functional, organism-based; set-up: dose 0.5 mg/kg; conditions: Canis lupus familiaris

SMILES	Activity (Mus musculus [2])	Activity (Rattus norvegicus [3]) [turns hr-1]	Reduction (Mus musculus [4]) [%]	further results
CCNC1CCc2ccccc2C1.Cl (configuration not stated)	29.6	508	76.4	ED50 (Canis familiaris [1]): 0.52 µmol/kg; ED50 (Felis catus): 2.3 µmol/kg
CCCCNC1CCc2ccccc2C1.Cl (configuration not stated)	17.6	7	–	Reduction (Mus musculus [5]): 20.7%
CCCNC1CCc2ccccc2C1.Cl (configuration not stated)	18.9	804	79	ED50 (Canis familiaris [6]): 3.38 µmol/kg; ED50 (Felis catus): 0.9 µmol/kg
NC1CCCc2ccccc2C1 (configuration not stated)	–	–	–	Activity (Rattus norvegicus [7]): inactive
CNC1CCc2ccccc2C1.Cl (configuration not stated)	16	263	–	Reduction (Mus musculus [5]): 70.2%
CCCCNC1Cc2ccccc2C1.Cl	17.7	3	7.1	–
CCNC1Cc2ccccc2C1.Cl	22.1	17	73.6	–
CC(C)N(C)C1Cc2ccccc2C1.Cl	29.4	15	64	–
CCCN(CCC)C1Cc2ccccc2C1.Cl	22	289	64	ED50 (Felis catus): 0.25 µmol/kg
CC(C)NC1Cc2ccccc2C1.Cl	17.8	25	2.8	–
CCCN(CCC)C1CCc2ccccc2C1.Cl (configuration not stated)	29.2	734	76.5	ED50 (Canis familiaris [6]): 0.22 µmol/kg; ED50 (Felis catus): 0.09 µmol/kg
CN(C)C1CCCc2ccccc2C1 (configuration not stated)	–	–	–	ED50 (Canis familiaris [8]): inactive
CN(C)C1CCc2ccccc2C1.Cl (configuration not stated)	24.2	53	88.1	ED50 (Canis familiaris [9]): inactive; ED50 (Felis catus): 0.16 µmol/kg
CCN(CC)C1Cc2ccccc2C1.Cl	33.9	304	50.6	ED50 (Felis catus): 1.14 µmol/kg
CC(C)NC1CCCc2ccccc2C1 (configuration not stated)	–	–	–	ED50 (Canis familiaris [10]): inactive
CCCN(CCC)C1CCCc2ccccc2C1 (configuration not stated)	–	–	–	Activity (Rattus norvegicus [7]): inactive
CN(C)C1Cc2ccccc2C1.Cl	–	23	–	–
CNC1Cc2ccccc2C1.Cl	28.6	6	80.3	–
CC(C)NC1CCc2ccccc2C1.Cl (configuration not stated)	27	–	–	–
Cl.NC1Cc2ccccc2C1	35.8	27	76	–
Cl.NC1CCc2ccccc2C1 (configuration not stated)	25.6	104	55.1	–
Br.CCCCN(CCCC)C1CCc2ccccc2C1 (configuration not stated)	12	4	0.8	–
CC(C)N(C)C1CCc2ccccc2C1.Cl (configuration not stated)	20.6	16	79.7	–
CCN(CC)C1CCc2ccccc2C1.Cl (configuration not stated)	33.5	501	73.4	ED50 (Felis catus): 0.35 µmol/kg
CCCCN(CCCC)C1Cc2ccccc2C1.Cl	11.7	2	8.4	–
CCCNC1Cc2ccccc2C1.Cl	15	6	21.9	–
